Results pooled from the literature.
Target: RAC-alpha serine/threonine-protein kinase (AKT1, Homo sapiens, UniProt P31749)

With `COc1ncc2cc3ccccc3nc2c1C#N` the remaining binding was 92% (cell-free assay; competition with immobilised ligand; 5 µM).
`CC(=O)C1=C(C)N(c2cccc(C(F)(F)F)c2)C(=O)N[C@@H]1c1ccc(C#N)nc1` has a remaining binding of 90.4% (cell-free assay; competition with immobilised ligand; 1 µM).
The remaining binding of `COc1cnc(Nc2cccc(S(N)(=O)=O)c2)nc1N1CCN(c2ccccc2)C(=O)C1` is reported as 100% (binding; competition with immobilised ligand; 1 µM).
`O=C(Nc1cccnn1)N1CCC(=Cc2cccc(Oc3ccc(C(F)(F)F)cn3)c2)CC1` has a remaining binding of 93% (cell-free assay; competition with immobilised ligand; 1 µM).
For `O=C(c1ccc(Nc2ncc(Cl)c(-c3cc4ccccc4s3)n2)cc1)N1CCC(N2CCCC2)CC1`, the remaining binding was 100% (binding; competition with immobilised ligand; 1 µM).
`Cc1c(C(=O)O)cc(-c2ccc(C3CCNCC3)cc2)c2ccc(-c3ccc(C(F)(F)F)cc3)cc12` has a remaining binding of 100% (binding; competition with immobilised ligand; 1 µM).
With `C=CC(=O)N1CCC(C(=O)NCC(=O)N2CCN(c3nc(-c4cnc(N)nc4C(F)F)nc(N4CCOCC4)n3)CC2)CC1` the remaining binding was 94% (binding; competition with immobilised ligand; 1 µM).
The remaining binding of `CC1CCCN1c1nccc(-c2cnn3ncccc23)n1` (centres unmarked) is reported as 100% (binding; 1 µM).
`CS(=O)(=O)N1CCCC(NC(=O)[C@H](CCC2CCCCC2)NC(=O)c2ccc(CNc3ncnc4c3nnn4-c3ccccc3)cc2)C1` (some centres unmarked) gave a remaining binding of 100% (cell-free assay; competition with immobilised ligand; 0.1 µM).
`Cc1cnn2ncc(-c3ccnc(N(C)C)n3)c2c1` has a remaining binding of 94% (binding; 1 µM).
For `C[C@@H](c1ccc(-n2cnc3c(N)ncnc32)cc1)N1CCc2nn(C)c(Cc3ccccc3)c2C1=O`, the remaining binding was 100% (binding; competition with immobilised ligand; 0.1 µM).
For `CN(c1nccc(-c2cnn3ncccc23)n1)C1CC1`, the remaining binding was 100% (binding; 1 µM).
With `Cc1cnc(Nc2ccc(C(=O)N3CCC(N4CCCC4)CC3)cc2)nc1-c1cc2ccccc2s1` the remaining binding was 100% (binding; competition with immobilised ligand; 1 µM).
With `N[C@@H]1CCN(c2nccc(-c3cnn4ncccc34)n2)C1` the remaining binding was 100% (binding; 1 µM).
For `C[C@@H]1CN(c2ccc3ncc(-c4ccc5[nH]nc(C6CC6)c5c4)n3n2)C[C@H](C)O1`, the remaining binding was 98% (binding; competition with immobilised ligand; 50 nM).
`CN(C)c1nccc(-c2cnn3ncccc23)n1` has a remaining binding of 100% (binding; 1 µM).
For `O=C(NCCCC1CCCCC1)c1ccc(CNC(=O)c2cnn(-c3ccccc3)c2C(F)(F)F)cc1`, the remaining binding was 100% (cell-free assay; competition with immobilised ligand; 0.1 µM).
